Measured values reported in ChEMBL document CHEMBL3751804, “Carbazole-containing sulfonamides and sulfamides: Discovery of cryptochrome modulators as antidiabetic agents” (Bioorg Med Chem Lett, 2016).

Biological target: T1, Period circadian protein homolog 2 (Homo sapiens) (UniProt O15055)
T1 sequence (whole entry): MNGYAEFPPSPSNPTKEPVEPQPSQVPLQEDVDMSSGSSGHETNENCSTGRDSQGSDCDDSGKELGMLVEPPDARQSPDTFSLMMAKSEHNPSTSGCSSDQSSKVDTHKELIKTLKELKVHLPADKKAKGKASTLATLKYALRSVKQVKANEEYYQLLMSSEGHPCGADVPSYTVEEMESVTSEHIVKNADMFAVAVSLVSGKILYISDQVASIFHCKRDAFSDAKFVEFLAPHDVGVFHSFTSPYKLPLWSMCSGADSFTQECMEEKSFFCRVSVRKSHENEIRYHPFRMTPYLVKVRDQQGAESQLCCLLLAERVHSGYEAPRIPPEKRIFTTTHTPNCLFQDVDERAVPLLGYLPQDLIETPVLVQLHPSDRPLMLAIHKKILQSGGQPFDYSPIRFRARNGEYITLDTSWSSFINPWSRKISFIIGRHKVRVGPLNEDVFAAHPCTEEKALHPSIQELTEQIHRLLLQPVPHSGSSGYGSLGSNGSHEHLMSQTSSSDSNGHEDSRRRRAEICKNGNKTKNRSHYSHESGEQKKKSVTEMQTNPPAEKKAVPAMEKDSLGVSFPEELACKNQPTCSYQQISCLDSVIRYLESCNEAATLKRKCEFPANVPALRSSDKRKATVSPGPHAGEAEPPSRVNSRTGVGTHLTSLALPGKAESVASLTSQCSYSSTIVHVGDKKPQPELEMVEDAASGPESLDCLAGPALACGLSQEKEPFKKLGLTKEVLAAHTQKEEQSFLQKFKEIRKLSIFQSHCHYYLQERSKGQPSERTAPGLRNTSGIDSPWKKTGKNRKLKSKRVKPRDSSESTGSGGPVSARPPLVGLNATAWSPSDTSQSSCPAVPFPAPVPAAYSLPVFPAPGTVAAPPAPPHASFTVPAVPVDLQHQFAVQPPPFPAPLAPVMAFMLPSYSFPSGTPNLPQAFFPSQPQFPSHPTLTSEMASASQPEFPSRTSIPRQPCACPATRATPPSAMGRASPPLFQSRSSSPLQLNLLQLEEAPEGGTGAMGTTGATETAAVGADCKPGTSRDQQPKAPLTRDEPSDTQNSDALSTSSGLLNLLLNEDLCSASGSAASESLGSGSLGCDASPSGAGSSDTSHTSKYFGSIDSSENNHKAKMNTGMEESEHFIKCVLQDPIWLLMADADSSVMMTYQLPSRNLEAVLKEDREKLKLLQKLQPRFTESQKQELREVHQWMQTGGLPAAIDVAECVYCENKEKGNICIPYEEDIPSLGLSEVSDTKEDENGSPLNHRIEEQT
Test: Reduction of amplitude effect of PER2 in human U2OS cells harboring Per2-dLuc luciferase reporter gene assessed as effects on circadian rhythms
Type: cell-based
Conditions: not given; call rule not given here
In short: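 Human osteosarcoma U2OS cells carrying a Per2-dLuc luciferase reporter, treated continuously; circadian luminescence rhythm amplitude followed. 8-point threefold dilution series; EC50 taken as concentration giving 50% of the compound's own maximal response (titrations without plateau give no EC50).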

Structure (SMILES)	Activity
CS(=O)(=O)N(CC(O)Cn1c2ccccc2c2ccccc21)c1cccc(F)c1 (stereo unspecified)	Dose-dependent effect
O=S(=O)(c1ccccc1)N(Cc1ccco1)CC(O)Cn1c2ccccc2c2ccccc21 (stereo unspecified)	Dose-dependent effect
CCS(=O)(=O)N(Cc1ccco1)CC(O)Cn1c2ccccc2c2ccccc21 (stereo unspecified)	Dose-dependent effect
O=S1(=O)CCCN1CC(O)Cn1c2ccccc2c2ccccc21 (stereo unspecified)	Dose-dependent effect
O=S1(=O)NCCCN1CC(O)Cn1c2ccccc2c2ccccc21 (stereo unspecified)	Dose-dependent effect
CN1CCCN(CC(O)Cn2c3ccccc3c3ccccc32)S1(=O)=O (stereo unspecified)	Dose-dependent effect
O=S(=O)(Cc1ccccc1)N(Cc1ccco1)CC(O)Cn1c2ccccc2c2ccccc21 (stereo unspecified)	Dose-dependent effect
O=S(=O)(C1CCCCC1)N(Cc1ccco1)CC(O)Cn1c2ccccc2c2ccccc21 (stereo unspecified)	Dose-dependent effect
O=S1(=O)COCCN1CC(O)Cn1c2ccccc2c2ccccc21 (stereo unspecified)	Dose-dependent effect
CS(=O)(=O)NCC(O)Cn1c2ccccc2c2ccccc21 (stereo unspecified)	Dose-dependent effect
O=S(=O)(C1CCOC1)N(Cc1ccco1)CC(O)Cn1c2ccccc2c2ccccc21 (stereo unspecified)	Dose-dependent effect
O=S1(=O)CCCCN1CC(O)Cn1c2ccccc2c2ccccc21 (stereo unspecified)	Dose-dependent effect
CS(=O)(=O)N(Cc1ccccc1)CC(O)Cn1c2ccccc2c2ccccc21 (stereo unspecified)	Dose-dependent effect
CC(C)CS(=O)(=O)N(Cc1ccco1)CC(O)Cn1c2ccccc2c2ccccc21 (stereo unspecified)	Dose-dependent effect
CS(=O)(=O)N(CC(O)Cn1c2ccccc2c2ccccc21)c1ccc(F)cc1 (stereo unspecified)	Dose-dependent effect
CCCS(=O)(=O)N(Cc1ccco1)CC(O)Cn1c2ccccc2c2ccccc21 (stereo unspecified)	Dose-dependent effect
COCCS(=O)(=O)N(Cc1ccco1)CC(O)Cn1c2ccccc2c2ccccc21 (stereo unspecified)	Dose-dependent effect
O=S1(=O)CCN1CC(O)Cn1c2ccccc2c2ccccc21 (stereo unspecified)	Dose-dependent effect
CCCCS(=O)(=O)N(Cc1ccco1)CC(O)Cn1c2ccccc2c2ccccc21 (stereo unspecified)	Dose-dependent effect
CC(C)S(=O)(=O)N(Cc1ccco1)CC(O)Cn1c2ccccc2c2ccccc21 (stereo unspecified)	Dose-dependent effect
CN1CCN(CC(O)Cn2c3ccccc3c3ccccc32)S1(=O)=O (stereo unspecified)	Dose-dependent effect
CS(=O)(=O)N(CC(O)Cn1c2ccccc2c2ccccc21)c1ccccc1F (stereo unspecified)	Dose-dependent effect
CS(=O)(=O)N(CC(O)Cn1c2ccccc2c2ccccc21)c1ccccc1 (stereo unspecified)	Dose-dependent effect
O=S(=O)(C1CC1)N(Cc1ccco1)CC(O)Cn1c2ccccc2c2ccccc21 (stereo unspecified)	Dose-dependent effect
O=S1(=O)NCCN1CC(O)Cn1c2ccccc2c2ccccc21 (stereo unspecified)	Dose-dependent effect

The remaining lines, values ahead:

Activity	Structure (SMILES)
Dose-dependent effect	CCCN(CC(O)Cn1c2ccccc2c2ccccc21)S(C)(=O)=O (stereo unspecified)
Dose-dependent effect	CS(=O)(=O)N(CC(O)Cn1c2ccccc2c2ccccc21)C1CC1 (stereo unspecified)
Dose-dependent effect	CS(=O)(=O)N(CC(O)Cn1c2ccccc2c2ccccc21)C1CCCC1 (stereo unspecified)
Dose-dependent effect	CS(=O)(=O)N(CC(O)Cn1c2ccccc2c2ccccc21)C1CCCCC1 (stereo unspecified)
Dose-dependent effect	CC(C)N(CC(O)Cn1c2ccccc2c2ccccc21)S(C)(=O)=O (stereo unspecified)
Dose-dependent effect	CS(=O)(=O)N(CC(O)Cn1c2ccccc2c2ccccc21)C1CCC1 (stereo unspecified)
Dose-dependent effect	CS(=O)(=O)N(CC(O)Cn1c2ccccc2c2ccccc21)C1CCC(F)(F)CC1 (stereo unspecified)
Dose-dependent effect	CC(C)CN(CC(O)Cn1c2ccccc2c2ccccc21)S(C)(=O)=O (stereo unspecified)
Dose-dependent effect	CCN(CC(O)Cn1c2ccccc2c2ccccc21)S(C)(=O)=O (stereo unspecified)
Dose-dependent effect	CS(=O)(=O)N(CC(O)Cn1c2ccccc2c2ccccc21)C1COC1 (stereo unspecified)
Dose-dependent effect	CS(=O)(=O)N(CC(O)Cn1c2ccccc2c2ccccc21)C1CCOCC1 (stereo unspecified)
Dose-dependent effect	CN(CC(O)Cn1c2ccccc2c2ccccc21)S(C)(=O)=O (stereo unspecified)
Dose-dependent effect	COCCN(CC(O)Cn1c2ccccc2c2ccccc21)S(C)(=O)=O (stereo unspecified)
Dose-dependent effect	CS(=O)(=O)N(CC(O)Cn1c2ccccc2c2ccccc21)C1CC(F)(F)C1 (stereo unspecified)

Test system: not listed separately
Test: Mean plasma residence time in po dosed ICR mouse
Type: ADME, organism-based
Conditions: not given
In short: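 Male ICR mice dosed orally; plasma concentrations followed to derive mean plasma residence time (h).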

MRT	Structure (SMILES)
7.63 h	O=S1(=O)CCCN1CC(O)Cn1c2ccccc2c2ccccc21 (stereo unspecified)
5.12 h	O=S1(=O)NCCCN1CC(O)Cn1c2ccccc2c2ccccc21 (stereo unspecified)
1.92 h	CS(=O)(=O)NCC(O)Cn1c2ccccc2c2ccccc21 (stereo unspecified)
3.01 h	CN(CC(O)Cn1c2ccccc2c2ccccc21)S(C)(=O)=O (stereo unspecified)

Biological target: Voltage-gated inwardly rectifying potassium channel KCNH2 (Homo sapiens, UniProt Q12809)
Test: Inhibition of human ERG
Conditions: not given

Voltage-gated inwardly rectifying potassium channel KCNH2, sequence (Q12809 whole entry): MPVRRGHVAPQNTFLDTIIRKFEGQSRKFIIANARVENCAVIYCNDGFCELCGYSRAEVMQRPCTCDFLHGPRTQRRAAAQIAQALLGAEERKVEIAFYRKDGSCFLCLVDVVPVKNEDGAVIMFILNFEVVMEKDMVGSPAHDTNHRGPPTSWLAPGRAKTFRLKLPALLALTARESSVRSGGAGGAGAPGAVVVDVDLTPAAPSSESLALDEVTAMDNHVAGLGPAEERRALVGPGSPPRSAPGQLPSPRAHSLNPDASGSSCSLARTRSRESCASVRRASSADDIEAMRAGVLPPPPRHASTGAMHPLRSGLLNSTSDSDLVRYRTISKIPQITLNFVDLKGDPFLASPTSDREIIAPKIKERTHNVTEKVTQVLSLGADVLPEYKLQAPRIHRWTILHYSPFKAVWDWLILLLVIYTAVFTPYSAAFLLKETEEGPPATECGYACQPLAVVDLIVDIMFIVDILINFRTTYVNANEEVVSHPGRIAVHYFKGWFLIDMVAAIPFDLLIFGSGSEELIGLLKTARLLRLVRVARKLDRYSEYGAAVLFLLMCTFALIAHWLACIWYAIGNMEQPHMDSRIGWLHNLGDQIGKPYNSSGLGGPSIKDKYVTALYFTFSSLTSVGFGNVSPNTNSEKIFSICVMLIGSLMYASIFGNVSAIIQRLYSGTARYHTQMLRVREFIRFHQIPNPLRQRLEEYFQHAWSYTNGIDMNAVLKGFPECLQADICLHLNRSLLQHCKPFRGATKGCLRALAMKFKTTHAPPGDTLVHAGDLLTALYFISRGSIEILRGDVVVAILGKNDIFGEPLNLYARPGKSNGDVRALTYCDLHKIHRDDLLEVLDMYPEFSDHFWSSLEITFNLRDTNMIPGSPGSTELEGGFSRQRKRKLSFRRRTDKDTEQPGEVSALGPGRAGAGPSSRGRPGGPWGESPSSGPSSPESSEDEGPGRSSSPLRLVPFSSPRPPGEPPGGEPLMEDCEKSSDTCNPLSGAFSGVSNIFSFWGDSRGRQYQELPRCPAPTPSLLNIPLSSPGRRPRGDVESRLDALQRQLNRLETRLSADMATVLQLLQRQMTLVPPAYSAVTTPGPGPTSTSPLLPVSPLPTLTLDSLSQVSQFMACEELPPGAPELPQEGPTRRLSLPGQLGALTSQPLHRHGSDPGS

Structure (SMILES)	inhibition (INH)
O=S1(=O)CCCN1CC(O)Cn1c2ccccc2c2ccccc21 (stereo unspecified)	Not Active

Test system: Salmonella typhimurium
Test: Genotoxicity in Salmonella typhimurium by Ames assay
Type: toxicity, organism-based
Conditions: salmonella enterica subsp. enterica serovar typhimurium

Structure (SMILES)	Activity
O=S1(=O)CCCN1CC(O)Cn1c2ccccc2c2ccccc21 (stereo unspecified)	Non-toxic

Test system: Mus musculus
Test: Antidiabetic activity in diet-induced obese C57BL/6J mouse model assessed as reduction of glucose AUC at 100 mg/kg, qd for 7 days
Type: functional
Set-up: scale not given: the % may be the effect or the level left
Conditions: not given
In short: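 Diet-induced obese C57BL/6J mice (25 weeks old, high-fat diet for 19 weeks) dosed 100 mg/kg once daily for 7 days, then given an oral glucose tolerance test; glucose clearance expressed as percent reduction in glucose AUC.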

Structure (SMILES)	Activity
O=S1(=O)CCCN1CC(O)Cn1c2ccccc2c2ccccc21 (stereo unspecified)	41%
